Experimental findings from ChEMBL document CHEMBL4513216, “Probing the Open Global Health Chemical Diversity Library for Multistage-Active Starting Points for Next-Generation Antimalarials” (ACS Infect Dis, 2020) are described below.

This series is described as follows: Toxicity liver stage against HepG2, at 10uM. Format: cell-based. Details: test concentration 10 uM, cell line HepG2-A16-CD81EGFP. Conditions: human, HepG2-A16-CD81EGFP cells; read-out: INHIBITION
The method in brief: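 Uninfected HepG2-A16-CD81EGFP cells, 3 × 10^3 per well, 1536-well, plated on prespotted compound at 10 μM final, parasite-free screening media added to match infected plates; puromycin 10 μM positive, DMSO 0.5% negative; run in parallel with 48 h PbLuc assay at 37 °C, 5% CO2; viability by CellTiter-Glo luminescence, normalized to controls.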

On to `OC1(CNCCc2nc3c(s2)CCCC3)CCNC1` (stereo unspecified), for which the cytotoxicity at 10 µM was 1.44%. Then `CC(=O)N1CCS(=O)(=O)[C@@H]2CCN(S(=O)(=O)CC(C)C)CC[C@@H]21`, with 6.1%; and `CCc1c(C)n(CCOC)c2nc3ccccc3n2c1=O`, with -0.277%. Then `O=C(CCOc1cccc(F)c1)N1CCCC(n2cccn2)C1` (stereo unspecified), with -14.7%.

As for `CC(C)n1[nH]c(=O)c2c1NC(=O)CC2c1cccc(OC(F)F)c1` (stereo unspecified), the cytotoxicity at 10 µM worked out at 16%.

In the case of `CCCOc1ccc2c(c1)OCC(C(=O)NC(C)Cn1ccnc1)=C2` (stereo unspecified), the cytotoxicity at 10 µM was -4.03%. With `COCCN1CCO[C@@H]2CN(Cc3ccccn3)C[C@@H]2C1`, the cytotoxicity at 10 µM is -3.06%. Then `CCOC(=O)N1CCC2(CCNC2)C1` (stereo unspecified), with 2.14%. With `CCc1nc(C2CCCN(c3ncc(Br)cn3)C2)no1` (stereo unspecified), the cytotoxicity at 10 µM was 1.47%.

For `CC(C)(C)n1c(NC(=O)CNC(=O)NC2CC2)nc2ccccc21`, the cytotoxicity at 10 µM is 4.23%.

For the compound `CC(C)C(CNC(=O)NCc1cc[nH]n1)N1CCOCC1` (stereo unspecified), the cytotoxicity at 10 µM is -7.48%. With `CCCN1CCCN(c2ccc(-n3ccc(C)n3)nn2)CC1`, the cytotoxicity at 10 µM was -1.2%. In the case of `O=C(CCN1CCc2cncnc2C1)N1CCc2sccc2C1`, the cytotoxicity at 10 µM came to 2.37%.

Turning to `Cc1nc2ccnn2c(C)c1CCC(=O)N1CCSCC1`, the cytotoxicity at 10 µM is -4.24%. For the compound `O=C(Cc1ccccn1)N1CCC(c2noc(-c3ccncc3)n2)CC1`, the cytotoxicity at 10 µM was -26.8%. In the case of `O=C(Cc1cccc(O)c1)NC1CCN(c2cccc(Cl)c2)C1` (stereo unspecified), the cytotoxicity at 10 µM was 17.1%. `CN1CCCC[C@@H]2[C@H]1[C@@H](c1ccccc1)CCN2C(=O)c1ccccn1`: the cytotoxicity at 10 µM was -14.7%. Then `Cc1nn(C2CCS(=O)(=O)C2)c(O)c1Cc1ccccc1Cl` (stereo unspecified), with -45.7%. Then `Cn1nnc2c1C(COCC1CC1)CN(C(=O)[C@H]1CCCO1)C2` (stereo partly specified), with -8.01%; and `CC(NC(=O)NCCCc1n[nH]c(N)c1C#N)c1cccc(Cl)c1` (stereo unspecified), with -4.14%; and `CC(C)N1CCCC(Cc2nccnc2Cl)CC1` (stereo unspecified), with -3.97%. Then `CN(C)c1ccc(C(=O)N2CCCC(n3cncn3)C2)nn1` (stereo unspecified), with 0.47%. Regarding `CNC(=O)c1sc(C2CCCC2)nc1C`, the cytotoxicity at 10 µM was 13.1%. Then `CC(C)(C)c1cc(NC(=O)NCCc2nnc3n2CCC3)c(C#N)s1`, with 14.1%. Then `O=C(N[C@@H]1CCNC[C@H]1O)c1ccccc1OC(F)(F)C(F)F`, with -3.28%. Then `COc1cccc(N2CCC(N3CCOC(C(F)(F)F)C3)CC2)c1` (stereo unspecified), with -1.71%. As to `CCN1CCN(C(=O)NCc2ccccc2Cn2cncn2)CC1`, the cytotoxicity at 10 µM was 0.663%. Then `Cc1nc(C)n(CC(=O)N2CCCC(c3cc4ccccc4cn3)C2)n1` (stereo unspecified), with -22.1%; and `CC(C)[C@@H]1CN(Cc2cnc3c(S(C)(=O)=O)cnn3c2)C[C@H]1N(C)C`, with -3.5%.

Regarding `Cc1cccc(CN2CCc3ncnc(N4CCOCC4)c3CC2)n1`, the cytotoxicity at 10 µM is -4.95%. Then `c1cc2c(cc1Cn1cc(C3CCOC3)nn1)CCCO2` (stereo unspecified), with 2.03%.

For `O=C(C1CCC2(CCN(CC3CCOCC3)CC2)O1)N1CCCCO1` (stereo unspecified), the cytotoxicity at 10 µM turned out to be 1.08%. As to `COCCN(Cc1coc(-c2ccc(OC)cc2)n1)C1CC1`, the cytotoxicity at 10 µM came to 2.1%.

Turning to `CCn1nc(C)c2nc(C(C)C)nc(N3CCCCC3)c21`, the cytotoxicity at 10 µM was -7.67%.

With `COc1ccccc1-c1cc(NC(=O)CC2CCS(=O)(=O)C2)[nH]n1` (stereo unspecified), the cytotoxicity at 10 µM was -113%. Then `Cc1nc(N2CCN(C(=O)c3ccco3)CC2)c2c(n1)c(C)nn2C`, with 12.1%; and `CS(=O)(=O)c1cncnc1C1CCCN(C(=O)Cc2ccccc2F)C1` (stereo unspecified), with 2.72%.

`CC(=O)N(C)C1CCC2(CC1)CNC(=O)c1cc(C)ccc1O2` (stereo unspecified): the cytotoxicity at 10 µM was -35.4%. Take `Cc1ccc(N2CCCC3(CCN(C(=O)NC4CCCC4)C3)C2)nn1` (stereo unspecified): the cytotoxicity at 10 µM is -114%.

In the case of `CC(C(=O)NCc1ccnc(N(C)C)c1)n1cncn1` (stereo unspecified), the cytotoxicity at 10 µM is -9.7%.

On to `COCCNc1ccc(CC2CCCNC2)cn1` (stereo unspecified), for which the cytotoxicity at 10 µM came out at 7.29%.

As for `CC(C)OCCn1nnnc1Cc1ccc(Br)cc1`, the cytotoxicity at 10 µM is -5.58%. Then `O=C(c1cncc(N2CCC(O)(CO)CC2)n1)N1CCCC1`, with -7.71%. Take `COC(=O)[C@@H]1CN(C(=O)c2cscn2)C[C@H]1c1ccc(OC)cc1`: the cytotoxicity at 10 µM is -31.6%. Then `CCc1nc(C2CCCN2Cc2nnc(Cc3ccccc3)o2)no1` (stereo unspecified), with -0.313%; and `CN(C)C(=O)c1n[nH]c2c1CN(CC1CCC1)C2`, with -2.22%; and `CNC(=O)C(C)CN(C)C(=O)Nc1cc(F)cc(Br)c1` (stereo unspecified), with 4.25%. With `CCOc1nn(CC)cc1-c1nnc(SCc2cccnc2)n1C`, the cytotoxicity at 10 µM came out at 5.97%.

In the case of `Cc1cc(C)c(CNC(=O)N2CCN(c3nccs3)CC2)c(=O)[nH]1`, the cytotoxicity at 10 µM was -20.9%. Then `Cc1ccc(-n2cc(CN3CCOCC3)c(-c3cccc(C)c3)n2)cc1`, with -0.906%; and `CC1(C)CC(N(Cc2ccccc2)Cc2cccnc2)CC(C)(C)N1`, with 2.67%.

Consider `Cn1cc(C(=O)NC2CCN(C(=O)NCC3CCSCC3)CC2)cn1`, for which the cytotoxicity at 10 µM came out at 4.02%. Then `O=C(CC1CC1)NCc1cn2c(n1)CN(C(=O)C1CCOCC1)CC2`, with -73.2%; and `Cc1nc(N2CCCCC2)ncc1-c1cc(=O)[nH]c(N2CCCC2)n1`, with 1%; and `O=C(CN1C(=O)c2ccccc2C1=O)N1CCOC2(CCOCC2)C1`, with -5.15%. Then `CNc1ccccc1C(=O)N(C)CCc1ccccc1`, with -1.76%; and `c1cnnc(N2CCCC2CNCc2nc(C3CC3)no2)c1` (stereo unspecified), with -22.6%; and `COC1CN(C(=O)CC(C)(C)C)CCC(=O)N(C)c2ccccc21` (stereo unspecified), with -4.7%. For `Cc1ccc(C(=O)N2CCO[C@H]3[C@@H](OCc4ccccn4)CC[C@@H]32)o1`, the cytotoxicity at 10 µM was -2.42%. Then `Cc1nc(S(=O)(=O)N2CCc3[nH]nc(CCC(C)C)c3C2)cn1C`, with 10.2%; and `COc1ccc(CN2CCn3cc(CNC(=O)CC4CC4)nc3C2)cc1`, with -82.6%; and `Cc1ccc(CN(C)Cc2cnc(N3CCOCC3)s2)o1`, with -8.46%. Then `Cc1ccsc1CN(c1nc(CCN)nc2ccccc12)C1CC1`, with 11.7%; and `Cc1nc(NC(=O)c2c(-n3cnnn3)sc(C)c2C)sc1C`, with 2.13%; and `O=C(NCc1cn2c(n1)CN(Cc1cccnc1)CC2)C1CCC1`, with 6.76%. Then `CC(C)n1cnnc1CNC(=O)CCCOc1ccccc1Cl`, with -3.51%; and `COc1cc(C2(C(=O)NCC(=O)NC3CC3)CC2)ccc1C`, with -17.4%. `CCc1nnc2n1CCN(C(=O)C(C)Oc1cccc(C#N)c1)C2` (stereo unspecified): the cytotoxicity at 10 µM was found to be 0.855%.

As to `c1cnc(N2CCO[C@H]3CN(CC4CCOC4)C[C@H]32)cn1` (stereo partly specified), the cytotoxicity at 10 µM is -104%. Then `CC(=O)Nc1cccc(OCCNC(=O)N(C)Cc2ccncc2)c1`, with 4.77%. Then `CCS(=O)(=O)N(C)C1CCN(C(=O)c2ccc(C)c(C)c2)CC1`, with -2.76%.
